In ChEMBL document CHEMBL2203215, “Discovery of 6-[4-(6-nitroxyhexanoyl)piperazin-1-yl)]-9H-purine, as pharmacological post-conditioning agent” (Bioorg Med Chem, 2012):
Active and inactive are the calls of the source. The calls are words filed in the database; no cut-off is given here.

Experiments:
Oryctolagus cuniculus [1] = assay: Toxicity in New Zealand White rabbit ischemia/reperfusion model assessed as heart rate at total dose of 3.8 umol/kg administered bolus at 40th mins and 1st min before sustained ischemia measured at 20 mins ischemia period of initial ischemic insult; format: organism-based; details: in vivo, iv
Oryctolagus cuniculus [2] = assay: Toxicity in New Zealand White rabbit ischemia/reperfusion model assessed as blood pressure at total dose of 3.8 umol/kg administered bolus at 40th mins and 1st min before sustained ischemia measured at 20 mins ischemia period of initial ischemic insult; format: organism-based; details: in vivo, iv
Oryctolagus cuniculus [3] = assay: Toxicity in New Zealand White rabbit ischemia/reperfusion model assessed as heart rate at total dose of 3.8 umol/kg administered bolus at 20th mins of ischemia and 1st min of reperfusion measured at 180 mins reperfusion is period of reperfusion; format: organism-based; details: in vivo, iv, 3 h
Oryctolagus cuniculus [4] = assay: Toxicity in New Zealand White rabbit ischemia/reperfusion model assessed as blood pressure at total dose of 3.8 umol/kg administered bolus at 20th mins of ischemia and 1st min of reperfusion measured at 180 mins reperfusion is period of reperfusion; format: organism-based; details: in vivo, iv, 3 h
Oryctolagus cuniculus [5] = assay: Cardioprotective activity in New Zealand White rabbit ischemia/reperfusion model assessed as reduction of infarct size at total dose of 3.8 umol/kg administered bolus at 40th mins and 1st min before sustained ischemia; format: functional; parameters: scale not given: the % may be the effect or the level left
Method in brief: (§1)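 Male rabbits (n = 6–8/group), anesthetized with thiopentone 30 mg/kg via ear vein, intubated and ventilated. Subjected to 30 min regional myocardial ischemia and 3 h reperfusion. Given as two boluses of 1.9 µmol/kg (3.8 µmol/kg total). Heart slices stained with 1% TTC (phosphate buffer pH 7.4, 20 min, 37 °C), then fixed in formaldehyde. Risk zone delineated under UV at 366 nm; infarct expressed relative to risk area.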

Oryctolagus cuniculus [6] = assay: Cardioprotective activity in New Zealand White rabbit ischemia/reperfusion model assessed as reduction of infarct size at total dose of 3.8 umol/kg administered bolus at 20th mins and 1st min of reperfusion; format: functional; parameters: scale not given: the % may be the effect or the level left; method in brief: as §1
Oryctolagus cuniculus [7] = assay: Cardioprotective activity in New Zealand White rabbit ischemia/reperfusion model assessed as reduction of infarct to risk area ratio at total dose of 3.8 umol/kg administered bolus; format: functional; parameters: scale not given: the % may be the effect or the level left; method in brief: as §1
Oryctolagus cuniculus [8] = assay: Cardioprotective activity in New Zealand White rabbit ischemia/reperfusion model assessed as increase of eNOS phosphorylated level at total dose of 3.8 umol/kg administered bolus at 40th mins and 1st min before sustained ischemia by Western blot analysis; format: functional, organism-based
Oryctolagus cuniculus [9] = assay: Cardioprotective activity in New Zealand White rabbit ischemia/reperfusion model assessed as increase of phosphorylated Akt level at total dose of 3.8 umol/kg administered bolus at 40th mins and 1st min before sustained ischemia by Western blot analysis; format: functional, organism-based
Oryctolagus cuniculus [10] = assay: Toxicity in New Zealand White rabbit ischemia/reperfusion model assessed as mortality at total dose of 3.8 umol/kg administered bolus measured at 10th and 15th mins of reperfusion; format: organism-based; details: in vivo
Method in brief: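 Male rabbits, randomized (n = 6–8 per group), anesthetized with sodium thiopentone 30 mg/kg into an ear vein, intubated and mechanically ventilated. Regional myocardial ischemia for 30 min, then 3 h reperfusion. Compound given as bolus at the 20th min of ischemia and the 1st min of reperfusion, total dose 3.8 µmol/kg. Animal survival was followed through reperfusion.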

Structure (SMILES) | Activity (Oryctolagus cuniculus [1]) [bpm] | Activity (Oryctolagus cuniculus [2]) [mmHg] | Activity (Oryctolagus cuniculus [3]) [bpm] | Activity (Oryctolagus cuniculus [4]) [mmHg] | Activity (Oryctolagus cuniculus [5]) [%] | Activity (Oryctolagus cuniculus [6]) [%] | Activity (Oryctolagus cuniculus [7]) [%] | Activity (Oryctolagus cuniculus [8]) | Activity (Oryctolagus cuniculus [9]) | Activity (Oryctolagus cuniculus [10])
O=C(CO[N+](=O)[O-])N1CCN(c2ncnc3[nH]cnc23)CC1 | 278 | 114 | 274 | 109 | 37.3 | 26.2 | – | – | – | –
O=C(CCCCCO[N+](=O)[O-])N1CCN(c2ncnc3[nH]cnc23)CC1 | 278 | 117 | 269 | 112 | 24.9 | 13.4 | 12.3 | – | – | –
Nc1ncnc2c1ncn2[C@@H]1O[C@H](CO[N+](=O)[O-])[C@@H](O)[C@H]1O | 284 | 102 | 275 | 98 | – | 40.2 | – | – | – | –
O=[N+]([O-])OCCCCCCn1cnc2c(N3CCCCC3)ncnc21 | 276 | 112 | 270 | 104 | 19.8 | 36.8 | – | Active | Active | –
O=C(NCCO[N+](=O)[O-])c1nc2c(N3CCCCC3)ncnc2[nH]1 | 274 | 112 | 269 | 103 | 34.4 | – | – | – | – | Toxic
O=C(CNc1ncnc2[nH]cnc12)NCCO[N+](=O)[O-] | 282 | 110 | 273 | 104 | 34.8 | – | – | – | – | Toxic
O=[N+]([O-])OC[C@H]1O[C@@H](n2cnc3c(N4CCCCC4)ncnc32)[C@H](O)[C@@H]1O | 279 | 113 | 271 | 110 | 17.9 | 22.7 | – | – | – | –
O=C(Cn1cnc2c(N3CCCCC3)ncnc21)NCCO[N+](=O)[O-] | 280 | 115 | 276 | 102 | 28.4 | – | – | – | – | Toxic
O=C(CCCCC1CCSS1)N1CCN(c2ncnc3[nH]cnc23)CC1 (stereo not given) | 279 | 106 | 271 | 101 | – | 28.6 | – | – | – | –
